# Screens as filed in PubChem BioAssay.
# The full list was thinned out, with hits kept by preference.
# INS-1E ATP HTS – INS-1E beta cell protection from cytokine death; AID 488910; INS-1E cytokine-induced death, ATP luminescence, 48 h; normalised: neutral wells 0, positive control 100; protection from cytokine-induced ATP loss, % at 10 µM; hit rate 0.1% among 20,000;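 active = mean replicate protection from cytokine-induced ATP loss at least 50% and at least 75% of replicates each reaching 50%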
#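 Assay system: INS-1E rat insulinoma cells. Amount: 8000 cells per well. Medium: phenol-red-free RPMI with 5% fetal bovine serum. Reagent: IL-1β, TNF-α and IFN-γ cytokine mix. Doses: one compound concentration, pin transfer. Schedule: 48 h co-treatment, 10 min post-lysis read. Detection: CellTiter-Glo luminescence measuring cellular ATP.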
# T cruzi HTS – blocks T. cruzi growth inside host cells; intracellular Trypanosoma cruzi in host cells, plate reader; activity score (inhibition), % at 5.01 µM; hit rate 4.9% among 22,000; in the data active = activity score above about 55%;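 note: parasites and compound incubated about four days before reading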
# A1 apoptosis 2 – compounds inhibiting A1, read as caspase activation; 24,000 tested, under 10 active; caspase activation, % (concentration not given with the values); AID 2465; MEF A1-2A-BIM cells, caspase-Glo luminescence, 3 h; percent of clofoctol response, DMSO zero; in the data active = caspase activation above about 5.9%
#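 Evaluation: Caspase-3/7 activity from luminescence increase | Assay system: A1-2A-BIM mouse embryonic fibroblasts | Quantity: 2500 MEF cells/well | Medium: RPMI-1640 plus 10% FBS | Detection: Caspase-Glo 3/7 luminescence, 1 h at room temperature | Dosing: 50 nL compound per well, pinned | Timing: Cells settled overnight, compound exposure 3 h at 37 °C, 5% CO2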
# Numbers stand for hits; - = inactive; ? = inconclusive; . = no result given.
SMILES,INS-1E ATP HTS,T cruzi HTS,A1 apoptosis 2
Cc1ccc(S(=O)(=O)Nc2cccc3c2O[C@H](CN(C)Cc2ccc(C(=O)Nc4ccccc4N)cc2)[C@H](C)CN([C@H](C)CO)C3=O)cc1,-,-,.
COc1ccc(S(=O)(=O)Nc2ccc3c(c2)CC(=O)N([C@H](C)CO)C[C@@H](C)[C@@H](CN(C)Cc2ccc(C(=O)Nc4ccccc4N)cc2)O3)cc1,-,-,-
C[C@H]1CN([C@@H](C)CO)C(=O)c2cccc(NC(=O)C3CC3)c2O[C@H]1CN(C)Cc1ccc(Oc2ccccc2)cc1,-,-,.
C[C@H](CO)N1C[C@H](C)[C@H](CN(C)C(=O)Nc2ccc(F)cc2)Oc2c(NC(=O)c3ccc(-c4nccs4)cc3)cccc2C1=O,-,-,.
C[C@@H]1CN([C@@H](C)CO)C(=O)c2cccc(NC(=O)c3ccncc3)c2O[C@H]1CN(C)Cc1ccc(Cl)c(Cl)c1,-,78,-
Cc1ccc(S(=O)(=O)N(C)C[C@@H]2Oc3ccc(NS(=O)(=O)c4ccc(Cl)cc4)cc3CC(=O)N([C@H](C)CO)C[C@H]2C)cc1,-,-,.
C[C@@H]1CN([C@@H](C)CO)C(=O)c2cccc(NS(=O)(=O)c3ccccc3)c2O[C@@H]1CN(C)Cc1ccc(-c2ccccc2)cc1,-,87.3,.
Cc1ccc(S(=O)(=O)Nc2ccc3c(c2)CC(=O)N([C@@H](C)CO)C[C@@H](C)[C@@H](CN(C)Cc2ccc4c(c2)OCO4)O3)cc1,-,-,-
O=C(CCCCCCC(=O)Nc1ccccc1O)N/N=C/c1ccccc1OCCO,-,-,-
C[C@@H]1CN([C@H](C)CO)C(=O)c2cccc(NC(=O)c3ccc(-c4nccs4)cc3)c2O[C@H]1CN(C)C(=O)Nc1ccc(C(F)(F)F)cc1,-,77,.
C[C@@H]1CN([C@H](C)CO)C(=O)c2cccc(NC(=O)c3ccncc3)c2O[C@H]1CN(C)Cc1ccc(Cl)c(Cl)c1,-,76,-
O=C(CCCCC(=O)N/N=C/c1cc(O)ccc1O)NO,-,-,-
C[C@@H]1CCCCO[C@@H](CN(C)C(=O)Nc2ccc3c(c2)OCO3)[C@@H](C)CN([C@@H](C)CO)C(=O)c2cc(NC(=O)Nc3ccc(C(F)(F)F)cc3)ccc2O1,.,.,-
COc1cc(/C=N/NC(=O)c2ccccn2)c(Br)cc1O,-,-,-
C[C@H](CO)N1C[C@H](C)[C@H](CN(C)S(C)(=O)=O)Oc2ncc(C#Cc3cccc(F)c3)cc2C1=O,.,-,.
C[C@@H]1CN([C@@H](C)CO)C(=O)Cc2cc(NC(=O)Nc3ccccc3)ccc2O[C@@H]1CN(C)Cc1ccc(C(F)(F)F)cc1,-,?,-
C[C@H](CO)N1C[C@H](C)[C@H](CN(C)S(=O)(=O)c2ccc(F)cc2)Oc2ccc(NC(=O)Nc3ccc(C(F)(F)F)cc3)cc2CC1=O,-,69.3,-
C[C@H]1CN([C@@H](C)CO)C(=O)c2cc(NC(=O)Nc3cccc4ccccc34)ccc2O[C@@H]1CN(C)Cc1ccc(Oc2ccccc2)cc1,-,81,-
COc1ccc(C#Cc2cnc3c(c2)C(=O)N([C@H](C)CO)C[C@H](C)[C@H](CN(C)S(=O)(=O)c2ccccc2)O3)cc1OC,.,-,-
C[C@@H]1CN([C@@H](C)CO)C(=O)c2cc(NS(=O)(=O)c3cn(C)cn3)ccc2O[C@@H](C)CCCCO[C@@H]1CN(C)C(=O)NC1CCCCC1,.,.,-
C[C@H](CO)N1C[C@H](C)[C@H](CN(C)S(=O)(=O)c2cccc(F)c2)Oc2ncc(C#Cc3ccc(C(F)(F)F)cc3)cc2C1=O,.,85,-
O=C(CCCCCCC(=O)Nc1ccccc1O)N/N=C/c1ccc(-c2ccccc2)c(F)c1,-,-,.
CC(C)(C)OC(=O)NC1(/C=N/NC(=O)CCCCCCC(=O)O)CCCC1,-,-,-
C[C@@H]1CN([C@@H](C)CO)C(=O)c2cccc(NS(=O)(=O)c3cccs3)c2O[C@@H]1CN(C)Cc1ccc(C(=O)O)cc1,-,-,-
C[C@@H]1CN([C@H](C)CO)C(=O)c2cccc(NC(=O)c3ccc(-c4nccs4)cc3)c2O[C@H]1CN(C)Cc1ccccc1,-,-,-
SMILES,INS-1E ATP HTS,T cruzi HTS,A1 apoptosis 2
C[C@H]1CN([C@@H](C)CO)C(=O)Cc2cc(NC(=O)Cc3ccccc3)ccc2O[C@H]1CN(C)Cc1ccc(Cl)c(Cl)c1,-,56.9,-
O=C(CCCCCC(=O)Nc1ccccc1O)N/N=C/c1ccc([N+](=O)[O-])s1,.,.,-
C[C@H](CO)N1C[C@H](C)[C@H](CN(C)C(=O)Nc2ccccc2)Oc2ncc(C#Cc3ccc(C(F)(F)F)cc3)cc2C1=O,.,83,-
C[C@H](CO)N1C[C@H](C)[C@H](CN(C)Cc2ccc(C(F)(F)F)cc2)Oc2ccc(NC(=O)Nc3ccccc3)cc2CC1=O,-,-,-
C[C@@H]1CN([C@H](C)CO)C(=O)Cc2cc(NC(=O)Nc3ccc(F)cc3)ccc2O[C@H]1CN(C)CC1CCCCC1,-,60,.
C[C@H]1CN([C@@H](C)CO)C(=O)c2cccc(NS(=O)(=O)c3ccc(Cl)cc3)c2O[C@H]1CN(C)Cc1ccc(Oc2ccccc2)cc1,-,-,.
O=C(NO)c1ccc(C(=O)N/N=C/c2ccc(CO)o2)cc1,-,-,-
COc1ccc(NC(=O)Nc2ccc3c(c2)C(=O)N([C@@H](C)CO)C[C@@H](C)[C@H](CN(C)Cc2ccc(C(F)(F)F)cc2)OCCCC[C@@H](C)O3)cc1,.,.,-
Cc1noc(C)c1S(=O)(=O)Nc1ccc2c(c1)CC(=O)N([C@@H](C)CO)C[C@H](C)[C@@H](CN(C)Cc1ccc(-c3ccccc3)cc1)O2,-,66,-
C[C@H]1CN([C@@H](C)CO)C(=O)c2cccc(NC(=O)c3ccc(-c4nccs4)cc3)c2O[C@H]1CN(C)Cc1ccc(C(=O)Nc2ccccc2N)cc1,-,71,-
O=C(NCCCn1cc(C(=O)NO)nn1)Nc1ccccc1,.,.,-
CCCC(O)C#Cc1cnc2c(c1)C(=O)N([C@H](C)CO)C[C@H](C)[C@H](CN(C)S(=O)(=O)c1cccc(OC)c1)O2 (some centres undefined),.,-,.
C[C@@H]1CN([C@@H](C)CO)C(=O)c2cc(NS(=O)(=O)c3ccc(Cl)cc3)ccc2O[C@@H]1CN(C)Cc1ccc(-c2ccccc2)cc1,-,69,-
C[C@H](CO)N1C[C@H](C)[C@@H](CN(C)Cc2ccc(Cl)c(Cl)c2)Oc2c(NC(=O)c3ccc(-c4nccs4)cc3)cccc2C1=O,-,62,-
Cc1ccc(S(=O)(=O)Nc2cccc3c2O[C@@H](CN(C)Cc2ccc(C(=O)Nc4ccccc4N)cc2)[C@H](C)CN([C@@H](C)CO)C3=O)cc1,-,55,.
C[C@H](CO)N1C[C@H](C)[C@H](CN(C)S(=O)(=O)c2cccc(F)c2)Oc2ncc(C#Cc3ccccc3)cc2C1=O,.,-,-
C[C@H](CO)N1C[C@H](C)[C@@H](CN(C)S(=O)(=O)c2ccccc2)Oc2c(NC(=O)Nc3ccccc3)cccc2C1=O,-,60.9,-
O=S(=O)(N[C@@H]1CCN(Cc2ccc(OCCO)cc2)C1)c1cc(C(F)(F)F)ccc1Cl,.,.,-
O=C(NO)c1cccc(C(=O)N/N=C/c2cc3ccccc3n2S(=O)(=O)c2ccccc2)c1,-,-,.
C[C@H](CO)N1C[C@H](C)[C@@H](CN(C)Cc2ccc(Cl)c(Cl)c2)Oc2ccc(NS(=O)(=O)c3ccc(Cl)cc3)cc2CC1=O,.,.,-
C[C@H]1CN([C@@H](C)CO)C(=O)Cc2cc(NS(=O)(=O)c3ccc(Cl)cc3)ccc2O[C@@H]1CN(C)Cc1ccncc1,-,-,-
C=C(C)[C@@H]1CC=C(/C=N/NC(=O)CCCCCC(=O)O)CC1,-,-,-
O=C(O)CCCCCC(=O)N/N=C/c1cc(Br)ccc1O,-,-,-
C[C@@H]1CN([C@@H](C)CO)C(=O)c2cc(NC(=O)Cc3cn(C)c4ccccc34)ccc2O[C@@H]1CN(C)C(=O)Nc1ccc(C(F)(F)F)cc1,-,-,.
COC(=O)CCCCCCC(=O)N/N=C/c1cc(OC)c(O)cc1Br,-,-,-
